# Experimental data published in paper PMC8453865 (Clinical Pharmacology in Drug Development, 2021).
# Values joined by “and” are separate entries in the source; they are usually repeats but may differ in a detail not shown here. Identical values can stand only once.
# Assays:
# OATP1B3 = settings: in vitro; cited from earlier work
# OATP1B1 = settings: in vitro; cited from earlier work
# BCRP = settings: in vitro; cited from earlier work
# [1] = in vivo; cited from earlier work
# [2] = cited from earlier work
# OATP1B1/1B3 = assay: Effect of dabrafenib; format: in vivo, human
# CYP3A4/CYP1A2 = settings: 14 patients, repeat-dose dabrafenib (HPMC capsules); cited from earlier work
# [3] = cited from earlier work; remark: listed apart in the source
# CYP2C9 = settings: 14 patients, repeat-dose dabrafenib (HPMC capsules); cited from earlier work
# [4] = Safety and tolerability in patients; format: in vivo, human; settings: 16 patients, midazolam 3 mg
# Method in brief: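 Open-label, fixed-sequence study in patients with BRAF V600 mutation–positive tumours. CYP3A and OATP1B1/1B3 probe substrates (3 mg and 10 mg) were given together on day 1, then with the test compound (150 mg twice daily, days 8–23) on days 8 and 22, after an overnight fast of at least 8 h. Monitoring covered physical examination, vital signs, 12-lead ECG, haematology and clinical chemistry, and AEs graded by NCI CTCAE v4.03.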
# CYP3A4 [5] = assay: Effect of dabrafenib
# [6] = human, plasma
# CYP2B6 = settings: in vitro, via activation of the pregnane X receptor and constitutive androstane receptor; cited from earlier work
# CYP3A4 [7] = settings: in vitro, via activation of the pregnane X receptor and constitutive androstane receptor; cited from earlier work
# [8] = clinical study, coadministration with gemfibrozil
# [9] = repeat dabrafenib dosing 150 mg twice daily (steady state) vs rosuvastatin alone
# [10] = initial administration of dabrafenib vs midazolam alone
smiles,measurement,setting,value
CC(C)c1nc(-c2cccc(NS(=O)(=O)c3c(F)cccc3F)c2F)c(-c2ccnc(N)n2)s1 [desmethyl‐dabrafenib],inhibition of OATP1B3,OATP1B3,inhibitors
same,inhibition of OATP1B1,OATP1B1,inhibitors
same,inhibition of BCRP,BCRP,inhibitors
CC(C)c1nc(N(C)S(C)(=O)=O)nc(-c2ccc(F)cc2)c1/C=C/[C@@H](O)C[C@@H](O)CC(=O)O [rosuvastatin],excreted unchanged in the feces,[1],90%
same,rosuvastatin AUC change with gemfibrozil,[2]; [8],1.9 fold
same,rosuvastatin Cmax change with gemfibrozil,[2]; [8],2.21 fold
same,alteration in the PK parameters of rosuvastatin,"[2]; healthy volunteer study, after 6 days of rifampin (inducer) dosing",no significant alteration
same,rosuvastatin AUC increase with tipranavir/ritonavir,[2]; tipranavir/ritonavir 500 mg/200 mg twice daily for 11 days,26%
same,increase in rosuvastatin Cmax,OATP1B1/1B3; dabrafenib at initiation of dosing vs rosuvastatin alone,1.9 fold
same,increase in rosuvastatin AUC0‐∞,OATP1B1/1B3; [9],7%
same,increase in rosuvastatin Cmax,OATP1B1/1B3; [9],2.56 fold and 2.6 fold
CC(=O)C[C@H](c1ccccc1)c1c(O)c2ccccc2oc1=O [R‐warfarin],decrease in single‐dose AUC,CYP3A4/CYP1A2,33%
CC(C)(C(=O)O)c1nc(-c2cccc(NS(=O)(=O)c3c(F)cccc3F)c2F)c(-c2ccnc(N)n2)s1 [carboxy‐dabrafenib],inhibition of OATP1B3,OATP1B3,inhibitors
same,inhibition of OATP1B1,OATP1B1,inhibitors
CC(C)(CO)c1nc(-c2cccc(NS(=O)(=O)c3c(F)cccc3F)c2F)c(-c2ccnc(N)n2)s1 [hydroxy‐dabrafenib],inhibition of OATP1B3,OATP1B3,inhibitors
same,terminal half‐life of metabolite,[3]; dabrafenib metabolites,582 min
same,inhibition of OATP1B1,OATP1B1,inhibitors
CC(=O)C[C@@H](c1ccccc1)c1c(O)c2ccccc2oc1=O [S‐warfarin],decrease in single‐dose AUC,CYP2C9,37%
Cc1ncc2n1-c1ccc(Cl)cc1C(c1ccccc1F)=NC2 [midazolam],grade 4 presyncope attributed to midazolam dosing,[4],1 patient
same,change in midazolam AUC0‐∞,CYP3A4 [5]; [10],no change
same,decrease in midazolam Cmax,CYP3A4 [5]; [10],1%
same,effect of dabrafenib on midazolam tmax,CYP3A4 [5]; initial and repeat dabrafenib dosing vs midazolam alone,No effect
same,decrease in midazolam Cmax,CYP3A4 [5]; repeat dabrafenib dosing 150 mg twice daily (steady state) vs midazolam alone,47%
same,Tmax,[6],15 min
CC(C)(C)c1nc(-c2cccc(NS(=O)(=O)c3c(F)cccc3F)c2F)c(-c2ccnc(N)n2)s1 [dabrafenib],induction of CYP2B6,CYP2B6,induces
same,inhibition of OATP1B3,OATP1B3,inhibitors
same,AUC HPMC/gelatin,[3]; dabrafenib HPMC capsules vs gelatin capsules,1.8 fold
same,median terminal‐phase half‐life (t1/2),[3]; single oral dose of dabrafenib,≈ 8 hours
same,time of peak plasma concentrations after dosing,[3]; single oral dose of dabrafenib,approximately 2 hours
same,oral bioavailability,[3]; single oral dose relative to an intravenous microdose,94.5%
same,induction of CYP3A4,CYP3A4 [7],induces
same,inhibition of OATP1B1,OATP1B1,inhibitors
same,inhibition of BCRP,BCRP,inhibitors
